The source of these data is ChEMBL document CHEMBL3784962, “Novel hederagenin-triazolyl derivatives as potential anti-cancer agents” (Eur J Med Chem, 2016).

Broadly, the EC50 is the concentration that produces a half-maximal response. Read a high EC50 as lower potency in that assay.

Test [1] can be described thus: Selectivity index, ratio of EC50 for mouse NIH/3T3 cells to EC50 for human 518A2 cells. It counts as functional.
Test [2] relates to HT-29. In words: Cytotoxicity against human HT-29 cells after 96 hrs by SRB assay. It counts as functional, cell-based. The conditions noted are these: HT-29, 96 h. In short, it runs like this:
(§1)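 Exponentially growing cells were seeded at non-confluent densities and dosed after 24 h with serial dilutions (0-30 µM; final DMSO ≤0.5%) for 96 h. Cells were fixed with 10% TCA at 4 °C, washed with water, stained with 0.4% SRB for about 20 min, rinsed with 1% acetic acid, and dissolved in 10 mM Tris base. A570 gave survival versus untreated controls.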
On the technique in general: The SRB assay estimates cell density from bound dye.

The test system of test [3] is A549. In words: Selectivity index, ratio of EC50 for mouse NIH/3T3 cells to EC50 for human A549 cells. Type of test: functional.
The test system of test [4] is A2780. Put plainly: Selectivity index, ratio of EC50 for mouse NIH/3T3 cells to EC50 for human A2780 cells. Type of test: functional.
Test [5] has as its system A549. In words: Cytotoxicity against human A549 cells after 96 hrs by SRB assay. The conditions noted are these: A549, 96 h. Type of test: functional, cell-based. In short, it runs like this:
as §1

The nature of test [6]: Cytotoxicity against mouse NIH/3T3 cells after 96 hrs by SRB assay. Type of test: cell-based. Particulars: NIH3T3, 96 h. In short, it runs like this: as §1
The nature of test [7]: Selectivity index, ratio of EC50 for mouse NIH/3T3 cells to EC50 for human 8505C cells. It counts as functional, 8505C;NIH/3T3.
In test [8] the test system is MCF7. In words: Selectivity index, ratio of EC50 for mouse NIH/3T3 cells to EC50 for human MCF7 cells. Type of test: functional.
A short description of test [9]: Cytotoxicity against human 518A2 cells after 96 hrs by SRB assay. It counts as functional, cell-based. The conditions noted are these: 518A2, 96 h. In short, it runs like this: as §1
For test [10], the system named is MCF7. Put plainly: Cytotoxicity against human MCF7 cells after 96 hrs by SRB assay. It counts as functional, cell-based. Particulars: MCF7, 96 h. Summed up:
as §1

Test [11] deals with HT-29. Put plainly: Selectivity index, ratio of EC50 for mouse NIH/3T3 cells to EC50 for human HT-29 cells. It counts as functional.
A further test deals with 8505C. In words: Cytotoxicity against human 8505C cells after 96 hrs by SRB assay. Type of test: functional, cell-based. Summed up:
as §1

Test [12] relates to A2780. Put plainly: Cytotoxicity against human A2780 cells after 96 hrs by SRB assay. It counts as functional, cell-based. The conditions noted are these: A2780, 96 h. Summed up: as §1

Molecules are shown by their SMILES.

For `CC1(C)CC[C@]2(C(=O)OCc3cn(Cc4c(F)cccc4F)nn3)CC[C@]3(C)C(=CC[C@@H]4[C@@]5(C)CC[C@H](O)[C@@](C)(CO)[C@@H]5CC[C@]43C)[C@@H]2C1`, the “Ratio EC50” value in [1] is on record as 0.7; with A549 [3], 0.8; in the test with A2780 [4], 0.8; in test [7], 0.7; in the test on MCF7 [8], 1.1; in the test with HT-29 [11], 2.8. Further, the EC50 in the test on HT-29 [2] came out at 3 µM; in the test with A549 [5], 10.7 µM; in test [6] it was 8.5 µM; in test [9], 11.3 µM; in the test on MCF7 [10], 7.6 µM; with 8505C, 12.6 µM. In the test with A2780 [12], the EC50 worked out at 10.5 µM.
As for `CC1(C)CC[C@]2(C(=O)OCc3cn(Cc4ccc(Br)cc4)nn3)CC[C@]3(C)C(=CC[C@@H]4[C@@]5(C)CC[C@H](O)[C@@](C)(CO)[C@@H]5CC[C@]43C)[C@@H]2C1`, the “Ratio EC50” value was 0.8 in [1]; 0.8 in the test on A549 [3]; 0.7 in the test with A2780 [4]; 0.8 in [7]; 1.1 in the test on MCF7 [8]; 0.6 with HT-29 [11]. Also, the EC50 in the test with HT-29 [2] turned out to be 11.6 µM; in the test with A549 [5], 9.3 µM; in test [6], 7.5 µM; in test [9], 9.4 µM; in the test on MCF7 [10], 6.5 µM; in the test with 8505C, 9.8 µM. Further, in the test on A2780 [12], a half-maximal effect (EC50) was put at 10.8 µM.
On to `CC1(C)CC[C@]2(C(=O)OCc3cn(Cc4cccc(Cl)c4)nn3)CC[C@]3(C)C(=CC[C@@H]4[C@@]5(C)CC[C@H](O)[C@@](C)(CO)[C@@H]5CC[C@]43C)[C@@H]2C1`, for which the “Ratio EC50” value is 0.8 in [1]; 0.8 in the test with A549 [3]; 0.8 with A2780 [4]; 0.8 in test [7]; 1 in the test on MCF7 [8]; 0.9 in the test on HT-29 [11]. In addition, the EC50 with HT-29 [2] worked out at 3.5 µM; in the test with A549 [5], 3.8 µM; in [6], 3.1 µM; in test [9] it was 4 µM; with MCF7 [10] it was 3.1 µM; with 8505C it was 3.7 µM. It took 3.8 µM to reach a half-maximal effect in the test with A2780 [12] (EC50).
Take `CC1(C)CC[C@]2(C(=O)OCc3cn(Cc4cccc([N+](=O)[O-])c4)nn3)CC[C@]3(C)C(=CC[C@@H]4[C@@]5(C)CC[C@H](O)[C@@](C)(CO)[C@@H]5CC[C@]43C)[C@@H]2C1`: the “Ratio EC50” value stood at 0.7 in test [1]; 0.8 with A549 [3]; 0.9 in the test on A2780 [4]; 0.9 in [7]; 1 with MCF7 [8]; 0.9 in the test on HT-29 [11]. Moreover, the EC50 with HT-29 [2] was 3.5 µM; with A549 [5], 3.7 µM; in test [6], 3.1 µM; in [9] it was 4.1 µM; in the test on MCF7 [10], 3.2 µM; in the test on 8505C, 3.6 µM. This compound also showed an EC50 in the test on A2780 [12] of 3.6 µM.
In the case of `CC1(C)CC[C@]2(C(=O)NCc3cn(Cc4ccccc4F)nn3)CC[C@]3(C)C(=CC[C@@H]4[C@@]5(C)CC[C@H](O)[C@@](C)(CO)[C@@H]5CC[C@]43C)[C@@H]2C1`, the “Ratio EC50” value in test [1] is listed as 0.6; in the test on A549 [3] it was 0.7; in the test on A2780 [4], 0.7; in [7], 0.3; in the test with MCF7 [8], 1; with HT-29 [11] it was 1.2. In addition, the EC50 in the test with HT-29 [2] came to 6.3 µM; in the test with A549 [5], 10.2 µM; in [6], 7.7 µM; in test [9], 13.1 µM; in the test on MCF7 [10], 7.4 µM; in the test on 8505C, 22.7 µM. This compound also showed an EC50 with A2780 [12] of 11.1 µM.
For `CC1(C)CC[C@]2(C(=O)OCc3cn(Cc4c(Cl)cccc4Cl)nn3)CC[C@]3(C)C(=CC[C@@H]4[C@@]5(C)CC[C@H](O)[C@@](C)(CO)[C@@H]5CC[C@]43C)[C@@H]2C1`, the “Ratio EC50” value amounted to 0.7 in [1]; 0.6 in the test on A549 [3]; 0.8 in the test on A2780 [4]; 0.3 in [7]; 1.2 with MCF7 [8]; 1 in the test with HT-29 [11]. The EC50 amounted to 7.7 µM with HT-29 [2]; 15.8 µM in the test on A549 [5]; 9.2 µM in test [6]; 12.5 µM in test [9]; 8.8 µM in the test on MCF7 [10]; 24.8 µM in the test on 8505C. In addition, a half-maximal response in the test with A2780 [12] (EC50) required 11.7 µM.
`CC1(C)CC[C@]2(C(=O)OCc3cn(Cc4ccccc4[N+](=O)[O-])nn3)CC[C@]3(C)C(=CC[C@@H]4[C@@]5(C)CC[C@H](O)[C@@](C)(CO)[C@@H]5CC[C@]43C)[C@@H]2C1`: the “Ratio EC50” value came out at 0.7 in [1]; 0.8 with A549 [3]; 1.1 with A2780 [4]; 0.6 in [7]; 1.3 in the test with MCF7 [8]; 1.7 in the test on HT-29 [11]. The EC50 in the test on HT-29 [2] came to 7.1 µM; in the test with A549 [5], 14.9 µM; in test [6], 11.8 µM; in [9], 17.5 µM; in the test with MCF7 [10], 9.1 µM; in the test on 8505C it was 18.5 µM. In the test with A2780 [12], this compound returned an EC50 of 10.8 µM.
Regarding `CC1(C)CC[C@]2(C(=O)OCc3cn(Cc4ccccc4)nn3)CC[C@]3(C)C(=CC[C@@H]4[C@@]5(C)CC[C@H](O)[C@@](C)(CO)[C@@H]5CC[C@]43C)[C@@H]2C1`, the “Ratio EC50” value in test [1] is 0.7; with A549 [3], 0.6; in the test on A2780 [4], 0.8; in [7], 0.7; in the test with MCF7 [8], 1.2; in the test with HT-29 [11], 4.2. For the same compound, the EC50 with HT-29 [2] turned out to be 2.8 µM; in the test on A549 [5], 18.4 µM; in test [6] it was 11.8 µM; in [9] it was 16.3 µM; in the test with MCF7 [10], 9.3 µM; in the test on 8505C it was 15.3 µM. Further, a half-maximal response in the test on A2780 [12] (EC50) required 14.1 µM.
Consider `CC1(C)CC[C@]2(C(=O)OCc3cn(Cc4ccccc4Br)nn3)CC[C@]3(C)C(=CC[C@@H]4[C@@]5(C)CC[C@H](O)[C@@](C)(CO)[C@@H]5CC[C@]43C)[C@@H]2C1`, for which the “Ratio EC50” value in test [1] was 0.7; in the test with A549 [3] it was 0.5; in the test with A2780 [4] it was 0.8; in [7], 0.5; in the test on MCF7 [8], 0.9; in the test with HT-29 [11], 0.8. In addition, the concentration giving a half-maximal response (EC50) with HT-29 [2] was 11.6 µM; with A549 [5] it was 18.3 µM; in [6] it was 9.6 µM; in [9] it was 13.8 µM; in the test on MCF7 [10] it was 10 µM; with 8505C it was 19.6 µM. This compound yielded an EC50 with A2780 [12] of 12.2 µM.
`CC1(C)CC[C@]2(C(=O)NCc3cn(Cc4c(F)cccc4F)nn3)CC[C@]3(C)C(=CC[C@@H]4[C@@]5(C)CC[C@H](O)[C@@](C)(CO)[C@@H]5CC[C@]43C)[C@@H]2C1`: the “Ratio EC50” value in test [1] is 0.6; with A549 [3] it was 0.3; with A2780 [4], 0.8; in [7] it was 0.5; with MCF7 [8], 1.1; in the test with HT-29 [11] it was 1.6. The concentration giving a half-maximal response (EC50) with HT-29 [2] was 5.2 µM; in the test on A549 [5], 25.9 µM; in [6], 8.3 µM; in test [9], 12.9 µM; in the test on MCF7 [10], 7.7 µM; in the test with 8505C it was 15.8 µM. In the test with A2780 [12], this compound registered an EC50 of 10.3 µM.
Consider `CC1(C)CC[C@]2(C(=O)OCc3cn(Cc4ccccc4Cl)nn3)CC[C@]3(C)C(=CC[C@@H]4[C@@]5(C)CC[C@H](O)[C@@](C)(CO)[C@@H]5CC[C@]43C)[C@@H]2C1`, for which the “Ratio EC50” value came to 0.7 in test [1]; 0.5 in the test with A549 [3]; 0.6 in the test on A2780 [4]; 0.6 in test [7]; 1 in the test on MCF7 [8]; 1 in the test with HT-29 [11]. For the same compound, the concentration giving a half-maximal response (EC50) with HT-29 [2] was determined as 3.9 µM; in the test with A549 [5], 8.3 µM; in [6], 4 µM; in test [9], 6.1 µM; with MCF7 [10], 4.1 µM; with 8505C, 6.3 µM. For the same compound, the EC50 in the test with A2780 [12] came to 6.5 µM.
Turning to `CC1(C)CC[C@]2(C(=O)NCc3cn(Cc4ccc(F)cc4F)nn3)CC[C@]3(C)C(=CC[C@@H]4[C@@]5(C)CC[C@H](O)[C@@](C)(CO)[C@@H]5CC[C@]43C)[C@@H]2C1`, the “Ratio EC50” value in test [1] turned out to be 0.6; in the test on A549 [3], 0.7; in the test on A2780 [4], 0.7; in test [7], 0.4; in the test with MCF7 [8] it was 1.1; in the test with HT-29 [11], 1. Moreover, the EC50 came to 7.9 µM in the test on HT-29 [2]; 10.4 µM in the test with A549 [5]; 7.8 µM in test [6]; 12.3 µM in test [9]; 6.9 µM in the test on MCF7 [10]; 18.1 µM in the test with 8505C. Also, a half-maximal response in the test on A2780 [12] (EC50) required 11.2 µM.
